Source: ChEMBL document CHEMBL4033712, “Synthesis and biological evaluation of new C-12(α/β)-(N-) sulfamoyl-phenylamino-14-deoxy-andrographolide derivatives as potent anti-cancer agents” (Bioorg Med Chem Lett, 2017)

Columns and labels:
Assay type in all cases: functional
[1] = system: SR; experiment: Growth inhibition of human SR cells incubated for 48 hrs by sulforhodamine B assay
Method in brief: (§1)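 NCI 60 human tumour cell line panel, five-dose study at 0.01, 0.1, 1, 10 and 100 µM, 48 h incubation. Sulforhodamine B protein-binding dye end point. GI50 (50% decrease in net cell growth), TGI (total growth inhibition) and LC50 (net 50% loss of initial cells) read from log concentration versus % growth inhibition curves.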

[2] = system: A549; experiment: Growth inhibition of human A549/ATCC cells incubated for 48 hrs by sulforhodamine B assay; details: A549, 48 h
Method in brief: (§2)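 NCI-60 five-dose screen at 0.01, 0.1, 1, 10 and 100 µM, 48 h incubation, sulforhodamine B end point. GI50 (50% decrease in net growth), TGI (total growth inhibition) and LC50 (net 50% loss of initial cells) taken from log concentration versus % growth inhibition curves.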

[3] = system: DU-145; experiment: Growth inhibition of human DU145 cells incubated for 48 hrs by sulforhodamine B assay; details: DU-145, 48 h; method in brief: as §2
[4] = system: MDA-MB-435; experiment: Growth inhibition of human MDA-MB-435 cells incubated for 48 hrs by sulforhodamine B assay; details: MDA-MB-435, 48 h; method in brief: as §2
[5] = system: UACC-257; experiment: Growth inhibition of human UACC257 cells incubated for 48 hrs by sulforhodamine B assay; details: UACC-257, 48 h; method in brief: as §1
[6] = system: OVCAR-3; experiment: Growth inhibition of human OVCAR3 cells incubated for 48 hrs by sulforhodamine B assay; details: OVCAR-3, 48 h; method in brief: as §2
[7] = system: T47D; experiment: Growth inhibition of human T47D cells incubated for 48 hrs by sulforhodamine B assay; method in brief: as §1
[8] = system: SK-MEL-28; experiment: Growth inhibition of human SK-MEL-28 cells incubated for 48 hrs by sulforhodamine B assay; details: SK-MEL-28, 48 h; method in brief: as §1
[9] = system: CAKI-1; experiment: Growth inhibition of human Caki1 cells incubated for 48 hrs by sulforhodamine B assay; details: CAKI-1, 48 h; method in brief: as §2
[10] = system: SK-MEL-2; experiment: Growth inhibition of human SK-MEL-2 cells incubated for 48 hrs by sulforhodamine B assay; details: SK-MEL-2, 48 h; method in brief: as §1
[11] = system: LOX IMVI; experiment: Growth inhibition of human LOXIMVI cells incubated for 48 hrs by sulforhodamine B assay; method in brief: as §2
[12] = system: SF-295; experiment: Growth inhibition of human SF295 cells incubated for 48 hrs by sulforhodamine B assay; details: SF-295, 48 h; method in brief: as §1
[13] = system: K562; experiment: Growth inhibition of human K562 cells incubated for 48 hrs by sulforhodamine B assay; details: K562, 48 h; method in brief: as §2
[14] = system: HCT-116; experiment: Growth inhibition of human HCT116 cells incubated for 48 hrs by sulforhodamine B assay; details: HCT-116, 48 h; method in brief: as §2
[15] = system: MCF7; experiment: Growth inhibition of human MCF7 cells incubated for 48 hrs by sulforhodamine B assay; details: MCF7, 48 h; method in brief: as §2
[16] = system: NCI-H460; experiment: Growth inhibition of human NCI-H460 cells incubated for 48 hrs by sulforhodamine B assay; details: NCI-H460, 48 h; method in brief: as §2
[17] = system: HOP-62; experiment: Growth inhibition of human HOP62 cells incubated for 48 hrs by sulforhodamine B assay; details: HOP-62, 48 h; method in brief: as §2
[18] = system: SK-OV-3; experiment: Growth inhibition of human SKOV3 cells incubated for 48 hrs by sulforhodamine B assay; details: SK-OV-3, 48 h; method in brief: as §1
[19] = system: NCI-H522; experiment: Growth inhibition of human NCI-H522 cells incubated for 48 hrs by sulforhodamine B assay; details: NCI-H522, 48 h; method in brief: as §2
[20] = system: NCI/ADR-RES; experiment: Growth inhibition of human NCI/ADR-RES cells incubated for 48 hrs by sulforhodamine B assay; method in brief: as §2
[21] = system: MOLT-4; experiment: Growth inhibition of human MOLT4 cells incubated for 48 hrs by sulforhodamine B assay; details: MOLT-4, 48 h; method in brief: as §2
[22] = system: SF-539; experiment: Growth inhibition of human SF539 cells incubated for 48 hrs by sulforhodamine B assay; details: SF-539, 48 h; method in brief: as §1
[23] = system: SW-620; experiment: Growth inhibition of human SW620 cells incubated for 48 hrs by sulforhodamine B assay; details: SW-620, 48 h; method in brief: as §1
[24] = system: HL-60(TB); experiment: Growth inhibition of human HL-60(TB) cells incubated for 48 hrs by sulforhodamine B assay; details: HL-60, 48 h
Method in brief: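 NCI-60 five-dose screen at 0.01, 0.1, 1, 10 and 100 µM for 48 h, sulforhodamine B read-out. GI50 taken from log concentration versus % growth inhibition curves as the concentration giving 50% decrease in net cell growth.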

[25] = system: NCI-H226; experiment: Growth inhibition of human NCI-H226 cells incubated for 48 hrs by sulforhodamine B assay; details: NCI-H226, 48 h; method in brief: as §2
[26] = system: CCRF-CEM; experiment: Growth inhibition of human CCRF-CEM cells incubated for 48 hrs by sulforhodamine B assay; method in brief: as §2
[27] = system: U-251; experiment: Growth inhibition of human U251 cells incubated for 48 hrs by sulforhodamine B assay; details: U-251, 48 h; method in brief: as §1
[28] = system: HCC 2998; experiment: Growth inhibition of human HCC2998 cells incubated for 48 hrs by sulforhodamine B assay; details: HCC 2998, 48 h; method in brief: as §2
[29] = read-out: LC50 (the source's name)

## C=C1CC[C@@H]2[C@](C)(COC(C)=O)[C@H](OC(C)=O)CC[C@@]2(C)[C@H]1CC(Nc1ccc(S(=O)(=O)Nc2ncccn2)cc1)C1=CCOC1=O (stereo partly drawn)
[1]
  GI50: 0.31 µM
  TGI: 17.2 µM
[1]; [29]
  CC50: > 100 µM
[2]
  GI50: 3.18 µM
  TGI: 9.98 µM
[2]; [29]
  CC50: 34.6 µM
[3]
  GI50: 1.62 µM
  TGI: 3.07 µM
[3]; [29]
  CC50: 5.83 µM
[4]
  GI50: 1.58 µM
  TGI: 3.77 µM
[4]; [29]
  CC50: 9.04 µM
[5]
  GI50: 2.34 µM
  TGI: 6.07 µM
[5]; [29]
  CC50: 21.9 µM
[6]
  GI50: 1.21 µM
  TGI: 2.54 µM
[6]; [29]
  CC50: 5.31 µM
[7]
  GI50: 2 µM
  TGI: 5.46 µM
[7]; [29]
  CC50: > 100 µM
[8]
  GI50: 1.69 µM
  LC50 (50% net cell kill): 6.2 µM
  TGI: 3.24 µM
[9]
  GI50: 1.74 µM
  TGI: 4.04 µM
[9]; [29]
  CC50: 9.39 µM
[10]
  GI50: 2.36 µM
  TGI: 7.2 µM
[10]; [29]
  CC50: 30.4 µM
[11]
  GI50: 0.89 µM
  TGI: 2.21 µM
[11]; [29]
  CC50: 5.06 µM
[12]
  GI50: 6.07 µM
  TGI: 18.7 µM
[12]; [29]
  CC50: 44.6 µM
[13]
  GI50: 1.73 µM
  TGI: 11.7 µM
[13]; [29]
  CC50: > 100 µM
[14]
  GI50: 0.87 µM
  TGI: 2.49 µM
[14]; [29]
  CC50: 6.51 µM
[15]
  GI50: 1.07 µM
  TGI: 4.54 µM
[15]; [29]
  CC50: > 100 µM
[16]
  GI50: 1.98 µM
  TGI: 4.06 µM
[16]; [29]
  CC50: 8.32 µM
[17]
  GI50: 3.02 µM
  TGI: 6.44 µM
[17]; [29]
  CC50: 21.5 µM
[18]
  GI50: 6.27 µM
  TGI: 18.3 µM
[18]; [29]
  CC50: 42.8 µM
[19]
  GI50: 0.49 µM
  TGI: 2.07 µM
[19]; [29]
  CC50: 6.45 µM
[20]
  GI50: 1.83 µM
  LC50 (concentration giving net 50% loss of initial cells): > 100 µM
  TGI: 5.28 µM
[21]
  GI50: 2.27 µM
  TGI: 8.37 µM
[21]; [29]
  CC50: > 100 µM
[22]
  GI50: 1.5 µM
  TGI: 2.94 µM
[22]; [29]
  CC50: 5.78 µM
[23]
  GI50: 0.86 µM
  TGI: 2.25 µM
[23]; [29]
  CC50: 5.36 µM
[24]
  GI50: 1.3 µM
  TGI: 3.64 µM
[24]; [29]
  CC50: > 100 µM
[25]
  GI50: 1.63 µM
  TGI: 3.57 µM
[26]
  GI50: 0.73 µM
  TGI: 3.41 µM
[26]; [29]
  CC50: > 100 µM
[27]
  GI50: 1.74 µM
  TGI: 3.28 µM
[27]; [29]
  CC50: 6.17 µM
[28]
  GI50: 2.1 µM
  TGI: 3.81 µM
[28]; [29]
  CC50: 6.9 µM
